Laboratory results reported in the EternaBench riboswitch data.

Tested on: MS2 coat protein
Assay: apparent Kd, MS2 coat protein; higher = weaker binding; RNA-MaP array
In short: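 Fluorescently labeled MS2 coat protein, from 1.5 nM to 3 μM, was incubated at room temperature with designed RNAs transcribed on an Illumina sequencing chip from sequenced DNA templates. Times ran from 0.8–1.5 h at the lowest concentrations to 10–20 min at the highest, in Tris-HCl pH 7.5 buffer with KCl, MgCl2, BSA, DTT, tRNA and Tween20, with or without input ligand. Each apparent Kd is the median of per-cluster binding-curve fits, and designs with fewer than 10 measured clusters were excluded.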

[1] = designed as: ON switch for flavin mononucleotide, no ligand
[2] = ligand present: flavin mononucleotide, designed as: ON switch for flavin mononucleotide
[3] = designed as: OFF switch for flavin mononucleotide, no ligand
[4] = ligand present: flavin mononucleotide, designed as: OFF switch for flavin mononucleotide
[5] = designed as: ON switch for theophylline, no ligand
[6] = ligand present: theophylline, designed as: ON switch for theophylline

## CGUUAAGAACAGAAGGCCGAGAUAAUGUUCAGCGGAGGAUAUGUGGAAGAUAGAACAUGAGGAUCACCCAUGUCAACUAGUACC
[1]
  apparent Kd: 6.01 nM
[2]
  apparent Kd: 5.82 nM

## CUGGUUGCCGGUUGCGACACAUGAGGAUCACCCAUGUAUACCGAGGAUAUGUGGAGCUGUAGAUGACAGAAGGCGGUGAGUAUC
[1]
  apparent Kd: 53.7 nM
[2]
  apparent Kd: 38.1 nM

## AAAACUACAGAUACCUUAACAUGAGGAUCACCCAUGUGAGCUGAGGAUAUGUCCACGCUUUAAGGACAGAAGGCAGGAGCAUAG
[3]
  apparent Kd: 25.2 nM
[4]
  apparent Kd: 36.9 nM

## UCCUUUAGACAUGAGGAUCACCCAUGUAGCCUCACUGUUCGUAGAAGGACACCGCUGUUCAAGCUGUAGGAUAUACGGAGGAUC
[3]
  apparent Kd: 468 nM
[4]
  apparent Kd: 319 nM

## CAUGUACUAGGAUAUACAAUCACUCGUCAGGCAGCGUUAACACAUGAGGAUCACCCAUGUAGAAGGAGUUUAAA
[3]
  apparent Kd: 8.74 nM
[4]
  apparent Kd: 8.2 nM

## GCUCAUUGCGAGGAUAUUGGAAGAGUGUAAACUCAAGAAGGCGCAACAUGAGGAUCACCCAUGUGAACCCAAAU
[3]
  apparent Kd: 7.91 nM
[4]
  apparent Kd: 14 nM

## UAGCUGCUUCAGAAGGCCGUUGGGUGAAAACGCUCCGGGUGCCACAUGAGGAUCACCCAUGUUUCGGAGGAUAUGAAAGCAUCC
[3]
  apparent Kd: 47.8 nM
[4]
  apparent Kd: 201 nM

## GUGCAGUUAUUAGGAUAUAAGACAUGGGACAUGAGGAUCACCCAUGUCGUAAGAAAUACCGUUGAUUAGAAGGAAUUCCGGCAC
[1]
  apparent Kd: 1010 nM
[2]
  apparent Kd: 283 nM

## CGUUAGACAGGAUAUACACUGGGAAGCGCGGUUUGCGGGAGACAUGAGGAUCACCCAUGUAGAAGGGUCCGGCA
[3]
  apparent Kd: 9.14 nM
[4]
  apparent Kd: 9.4 nM

## CCGUAUCCGUAGGAUAUCGACACGAGUCACGUGCGAGAAGGACGGACAUGAGGAUCACCCAUGUAUGCUUCGUG
[3]
  apparent Kd: 22.6 nM
[4]
  apparent Kd: 48.4 nM

## UAAGUACGACAGAAGGGAUGAAAUUAUAACAAAUCAGGAUAUGUGAGUUACCAAUGCAAGCAUUACAUGAGGAUCACCCAUGUG
[1]
  apparent Kd: 16.9 nM
[2]
  apparent Kd: 10.1 nM

## ACCUCAAUGGAUGAUACCAGCUCAAGGACGAACAUGAGGAUCACCCAUGUGACGUGGUGUAGCCCUUGGCAGCAUACUGACACCU
[5]
  apparent Kd: 39.4 nM
[6]
  apparent Kd: 21.3 nM

## CGAUGCGCAUUAUCCCACUGGUAUGAGUCUCGAGGACCGGUACGGCCGCCACUCGCUACCGUACAUGAGGAUCACCCAUGUAUUA
Designed as: OFF switch for tryptophan, no ligand
  apparent Kd: 28 nM
Ligand present: tryptophan, designed as: OFF switch for tryptophan
  apparent Kd: 45.9 nM

## CGUAGGAUCGUGGAUACCAGUACCGCCCACGACAUGAGGAUCACCCAUGUAGGUAAUCUUUACCCUUGGCAGCCAUUUUUUUCUG
[5]
  apparent Kd: 45.6 nM
[6]
  apparent Kd: 52.9 nM

## AGACAUGGCGGAUAGGAUAUGUGGGCGUCUACAUGAGGAUCACCCAUGUUGCUCGGAUGCAAUCUACAGAAGGAUCGACCCAGUGC
[1]
  apparent Kd: 106 nM
[2]
  apparent Kd: 16.1 nM

## ACUAAACAUGAGGAUCACCCAUGUAAUUGAAGCUAAGGAUAUCAGAAGAAUGGUGAUUCAUGAGAAGGAAGCGAUU
[1]
  apparent Kd: 86.9 nM
[2]
  apparent Kd: 58.6 nM

## ACAUCGAGGCGAGGAUAUAUGACAUGAGGAUCACCCAUGUCUGCGUGAUCGUCGAACAAAUGUUCAUAGAAGGCGCUAGAAAUG
[3]
  apparent Kd: 112 nM
[4]
  apparent Kd: 20.6 nM

## AGUUAACCGGGUGUUCUACAUGAGGAUCACCCAUGUACACUCAGAAGGCUCGAAUCUAGGGAUGGAGAGGAUAUGAAAACUGAU
[3]
  apparent Kd: 21.4 nM
[4]
  apparent Kd: 36.5 nM

## GCACAAUUAGGAUAUACAUGGGUAUAGGGUGAGACGAAUGCACAUGAGGAUCACCCAUGUAGAAGGAAUCGUCA
[3]
  apparent Kd: 303 nM
[4]
  apparent Kd: 332 nM

## CGUAUUGCUCGUUAGGAUAUCCAAUCUGAAACAUGAGGAUCACCCAUGUAGCCAGCAUCACAUGAGGAGAAGGAACAAGAUAAACG
[1]
  apparent Kd: 16.6 nM
[2]
  apparent Kd: 8.89 nM

## UUUGCUACCUAGAAGGCUGACGAGACAUGAGGAUCACCCAUGUUGGAAAUUCUUACGGCAAUGGCAGAGGAUAUAGGACGAAAA
[3]
  apparent Kd: 7.66 nM
[4]
  apparent Kd: 11.3 nM

## CCCAAGCCAGCUGAUACCAGUGACGUGGUCAGAAUGUGCGACAUGAGGAUCACCCAUGUACACCCUUGGCAGCAGUAGAACGGUU
Designed as: OFF switch for theophylline, no ligand
  apparent Kd: 14.4 nM
Ligand present: theophylline, designed as: OFF switch for theophylline
  apparent Kd: 51.7 nM
